Experimental data from ChEMBL document CHEMBL1125346, “Guanidinophenyl-substituted enol lactones as selective, mechanism-based inhibitors of trypsin-like serine proteases” (J Med Chem, 1992).

How the values were obtained:
[1] = target: Chymotrypsinogen A (Bos taurus) (UniProt P00766); test: Time for which maximum percent inhibition persists was determined against alpha-chymotrypsin (17 nM); type: functional
In short: (§1)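 Enzyme incubated with excess lactone added from DMSO stock (final 10% DMSO); aliquots over 2 h diluted into substrate: chymotrypsin Suc-AAPF-pNA 315 µM, pH 7.2, 410 nm; t-PA Spectrozyme t-PA 0.2 mM, Tris-imidazole pH 8.4, 405 nm; HNE MeO-Suc-AAPV-pNA 150 µM, pH 7.4, 410 nm; plasmin Ts-GPK-pNA 157.4 µM, pH 7.8, 404 nm; thrombin Ts-GPR-pNA 75 µM, pH 8.0, 408 nm; trypsin Z-VGR-pNA 155 µM, pH 7.2, 404 nm. Activity given relative to a no-lactone control. Some runs used a 10-min substrate-free delay after dilution. ∞ means no recovery over 2 h.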

[2] = target: Chymotrypsinogen A (Bos taurus) (UniProt P00766); test: Time to reach maximum percent inhibition by the compound was determined against alpha-chymotrypsin (17 nM); type: functional
In short: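 α-Chymotrypsin with excess lactone (DMSO, 10% final) was sampled over 2 h into Suc-Ala-Ala-Pro-Phe-pNA (315 μM) in 0.2 M phosphate, pH 7.2. Absorbance at 410 nm gave the remaining activity versus a control without lactone. Minutes to maximal inhibition were taken.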

[3] = target: Chymotrypsinogen A (Bos taurus) (UniProt P00766); test: Maximum percent inhibition by the compound was determined against Chymotrypsinogen (17 nM); in short: as §1
[4] = target: T1, Neutrophil elastase (Homo sapiens) (UniProt P08246); test: Maximum percent inhibition by the compound was determined against human neutrophil elastase (HNE); in short: as §1
T1 sequence (whole entry): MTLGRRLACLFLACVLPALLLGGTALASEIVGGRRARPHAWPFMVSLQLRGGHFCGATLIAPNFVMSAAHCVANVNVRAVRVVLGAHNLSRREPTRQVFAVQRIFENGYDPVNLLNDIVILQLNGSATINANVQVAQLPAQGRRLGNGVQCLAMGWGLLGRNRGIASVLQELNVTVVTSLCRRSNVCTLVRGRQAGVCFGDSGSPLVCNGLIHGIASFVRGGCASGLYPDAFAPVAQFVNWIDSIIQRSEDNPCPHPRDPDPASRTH

[5] = target: T1, Neutrophil elastase (Homo sapiens); test: Time for which maximum percent inhibition persists was determined against human neutrophil elastase (HNE); type: functional; in short: as §1
[6] = target: T1, Neutrophil elastase (Homo sapiens); test: Time to reach maximum percent inhibition by the compound was determined against human neutrophil elastase (HNE); type: functional
In short: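 HNE was incubated with excess lactone in 10% final DMSO. Aliquots drawn during 2 h went into MeO-Suc-Ala-Ala-Pro-Val-pNA (150 μM) in 0.1 M phosphate, 0.5 M NaCl, pH 7.4, read at 410 nm. Activity was set relative to a lactone-free control, and the time (min) to peak inhibition was noted.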

[7] = target: Plasminogen (Homo sapiens) (UniProt P00747); test: Time to reach maximum percent inhibition by the compound was determined against plasmin(625 nM); type: functional
Chain of Plasminogen (Homo sapiens) (P00747 97-580 limits assumed): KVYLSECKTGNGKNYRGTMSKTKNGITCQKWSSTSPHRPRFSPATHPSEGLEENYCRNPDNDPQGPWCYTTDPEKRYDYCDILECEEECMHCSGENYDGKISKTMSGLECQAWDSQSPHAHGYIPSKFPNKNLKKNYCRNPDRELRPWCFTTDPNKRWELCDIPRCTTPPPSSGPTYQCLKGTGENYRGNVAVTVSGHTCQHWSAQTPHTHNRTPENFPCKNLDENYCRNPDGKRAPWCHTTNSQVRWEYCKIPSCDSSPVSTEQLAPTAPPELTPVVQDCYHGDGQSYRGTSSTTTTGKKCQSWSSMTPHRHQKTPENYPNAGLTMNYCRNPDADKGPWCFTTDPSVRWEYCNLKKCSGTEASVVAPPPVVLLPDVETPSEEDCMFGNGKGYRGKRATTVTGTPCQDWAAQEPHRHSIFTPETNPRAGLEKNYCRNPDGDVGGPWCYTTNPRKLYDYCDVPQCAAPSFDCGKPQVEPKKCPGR
Chain of Plasminogen (Homo sapiens) (P00747 581-810 limits assumed): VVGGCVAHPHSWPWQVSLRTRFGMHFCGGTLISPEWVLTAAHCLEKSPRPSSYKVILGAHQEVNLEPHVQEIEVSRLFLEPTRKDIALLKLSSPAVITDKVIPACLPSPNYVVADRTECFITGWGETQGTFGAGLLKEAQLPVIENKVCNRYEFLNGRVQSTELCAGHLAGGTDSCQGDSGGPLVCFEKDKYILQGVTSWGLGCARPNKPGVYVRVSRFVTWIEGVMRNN
In short: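 Plasmin plus excess lactone (10% final DMSO) was sampled over 2 h into Ts-Gly-Pro-Lys-pNA (157.4 μM) in 0.05 M phosphate, pH 7.8. The slope at 404 nm, relative to an enzyme-only control, gave residual activity. Minutes needed to reach maximal inhibition were reported.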

[8] = target: Plasminogen (Homo sapiens) (UniProt P00747); test: Time for which maximum percent inhibition persists was determined against plasmin; type: functional; in short: as §1
[9] = target: Plasminogen (Homo sapiens) (UniProt P00747); test: Maximum percent inhibition by the compound was determined against plasmin(625 nM); in short: as §1
[10] = target: Tissue-type plasminogen activator (Homo sapiens) (UniProt P00750); test: Maximum percent inhibition by the compound was determined against Tissue plasminogen activator (19.4 nM); in short: as §1
Chain of Tissue-type plasminogen activator (Homo sapiens) (P00750 36-562 limits assumed): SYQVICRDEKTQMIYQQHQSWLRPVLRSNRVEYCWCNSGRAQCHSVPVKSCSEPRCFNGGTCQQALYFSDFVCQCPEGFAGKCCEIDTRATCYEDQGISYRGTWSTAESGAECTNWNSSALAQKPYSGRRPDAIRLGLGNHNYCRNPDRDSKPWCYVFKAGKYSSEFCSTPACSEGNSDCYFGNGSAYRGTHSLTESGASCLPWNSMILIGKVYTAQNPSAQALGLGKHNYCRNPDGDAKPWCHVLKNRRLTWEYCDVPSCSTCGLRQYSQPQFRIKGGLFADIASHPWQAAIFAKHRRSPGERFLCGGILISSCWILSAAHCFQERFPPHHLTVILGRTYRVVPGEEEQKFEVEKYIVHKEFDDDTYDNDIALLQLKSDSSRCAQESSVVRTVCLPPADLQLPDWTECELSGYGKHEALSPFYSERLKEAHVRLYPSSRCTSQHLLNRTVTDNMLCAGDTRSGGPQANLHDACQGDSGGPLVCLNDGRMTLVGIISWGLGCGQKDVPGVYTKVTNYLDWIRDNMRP

[11] = target: Tissue-type plasminogen activator (Homo sapiens) (UniProt P00750); test: Time for which maximum percent inhibition persists was determined against Tissue plasminogen activator (19.4 nM); type: functional; in short: as §1
[12] = target: Tissue-type plasminogen activator (Homo sapiens) (UniProt P00750); test: Time to reach maximum percent inhibition by the compound was determined against Tissue plasminogen activator (19.4 nM); type: functional
In short: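 Tissue plasminogen activator was exposed to excess lactone (10% final DMSO). Over 2 h, aliquots were diluted into Spectrozyme t-PA (0.2 mM) in Tris-imidazole, I 0.3, pH 8.4. Hydrolysis at 405 nm gave residual activity relative to an enzyme-only control. The time (min) to reach maximal percent inhibition was recorded.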

[13] = target: Prothrombin (Homo sapiens) (UniProt P00734); test: Time for which maximum percent inhibition persists was determined against thrombin (1.93 nM); type: functional; in short: as §1
[14] = target: Prothrombin (Homo sapiens) (UniProt P00734); test: Time to reach maximum percent inhibition by the compound was determined against thrombin (1.93 nM); type: functional
In short: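 Thrombin was incubated with excess lactone (DMSO, 10% final). Aliquots over 2 h were diluted into Ts-Gly-Pro-Arg-pNA (75 μM) in 0.05 M phosphate, 0.01 M EDTA, 10 g/L PEG 8000, 10 mg/L aprotinin, pH 8.0, and read at 408 nm against a no-lactone control. Time to maximal inhibition was recorded.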

[15] = target: T2, Serine protease 1 (Bos taurus) (UniProt P00760); test: Substrate binding constant against trypsin
T2 sequence (whole entry): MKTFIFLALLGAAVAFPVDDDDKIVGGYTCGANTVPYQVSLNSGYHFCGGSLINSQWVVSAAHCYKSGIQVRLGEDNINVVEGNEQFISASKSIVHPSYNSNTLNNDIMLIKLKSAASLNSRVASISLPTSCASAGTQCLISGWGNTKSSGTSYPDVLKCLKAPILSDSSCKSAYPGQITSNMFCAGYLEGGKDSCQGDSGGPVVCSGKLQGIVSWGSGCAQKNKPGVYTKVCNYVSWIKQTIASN
In short: (§2)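 Competitive substrate assay: lactone (DMSO, final 10% v/v) and chromogenic substrate combined in buffer, enzyme added, absorbance followed to steady state. Turnover-corrected semilog plot gives kobs; I0 vs I0/kobs replot (eq 6) with separately determined Km yields Ki and ka. Where no burst was seen, Ki was estimated from Km(app) replots using 15-s initial velocities. Buffers and substrates as in incubation assay.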

[16] = target: T2, Serine protease 1 (Bos taurus); test: Second order rate constant against trypsin; in short: as §2
[17] = target: T2, Serine protease 1 (Bos taurus); test: Time to reach maximum percent inhibition by the compound was determined against trypsin (14.6 nM); type: functional
In short: (§3)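 Trypsin was incubated with excess lactone added from DMSO stock (10% final DMSO). Aliquots taken over 2 h were diluted into Z-Val-Gly-Arg-pNA (155 μM) in 0.2 M phosphate, pH 7.2, and read at 404 nm. Activity came from the absorbance slope versus a no-lactone control. Reported are minutes to maximal inhibition and minutes it persisted; ∞ means no recovery within 2 h.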

[18] = target: T2, Serine protease 1 (Bos taurus); test: Time for which maximum percent inhibition persists was determined against trypsin (14.6 nM); type: functional; in short: as §3
[19] = target: Prothrombin (Homo sapiens) (UniProt P00734); test: Maximum percent inhibition by the compound was determined against thrombin (1.93 nM); in short: as §1
[20] = target: T2, Serine protease 1 (Bos taurus); test: Maximum percent inhibition by the compound was determined against trypsin (14.6 nM); in short: as §1
[21] = target: T2, Serine protease 1 (Bos taurus); test: Acylation rate constant against trypsin; in short: as §2
[22] = target: T3, Urokinase-type plasminogen activator (Homo sapiens, UniProt P00749); test: Time for which maximum percent inhibition persists was determined against Urokinase-type plasminogen activator e (300 nM); * =no enzyme activity was recovered over 2 h; type: functional
[23] = Ratio of initial inhibitor concentration to initial Chymotrypsinogen concentration
In short: (§4)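 Ratio I0/E0 of lactone to enzyme in the 2-h incubation assay; lactone added from DMSO stock to buffered enzyme (final 10% DMSO).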

[24] = Ratio of initial inhibitor concentration to initial HNE concentration; in short: as §4
[25] = Ratio of initial inhibitor concentration to initial Plasmin concentration; in short: as §4
[26] = Ratio of initial inhibitor concentration to initial t-PA concentration; in short: as §4
[27] = Ratio of initial inhibitor concentration to initial thrombin concentration; in short: as §4
[28] = Ratio of initial inhibitor concentration to initial trypsin concentration; in short: as §4
[29] = Ratio of initial inhibitor concentration to initial urokinase concentration; in short: as §4
[30] = target: T3, Urokinase-type plasminogen activator
[31] = target: T3, Urokinase-type plasminogen activator; remark: listed apart in the source
[32] = target: T3, Urokinase-type plasminogen activator; remark: listed apart in the source

## C=C1CCC(c2ccc(NC(=N)N)cc2)C(=O)O1 (configuration not stated)
[1]
  TIME: 0 h
[2]
  TIME: 0.75 h
[3]
  inhibition: 58%
[4]
  inhibition: 22%
[5]
  TIME: 0 h
[6]
  TIME: 0.25 h
[7]
  TIME: 0 h
[8]
  TIME: 0 h
[9]
  inhibition: 99%
[10]
  inhibition: 29%
[11]
  TIME: 0 h
[12]
  TIME: 0 h
[13]
  TIME: 0 h
[14]
  TIME: 0 h
[15]
  Ks: 0.23 µM
[16]
  Rate: 62 ka/Ks
[17]
  TIME: 0 h
[18]
  TIME: 0.75 h
[19]
  inhibition: 7%
[20]
  inhibition: 97%
[21]
  Ka: 14 min⁻¹
[22]
  TIME: No enzyme activity
[23]
  Ratio: 118 Io/Eo
[24]
  Ratio: 36 Io/Eo
[25]
  Ratio: 16 Io/Eo
[26]
  Ratio: 100 Io/Eo
[27]
  Ratio: 518 Io/Eo
[28]
  Ratio: 86 Io/Eo
[29]
  Ratio: 50 Io/Eo
[30]
  Ks: 0.33 µM
[31]
  Rate: 1180 ka/Ks
[32]
  Ka: 391 min⁻¹
